Experimental data: ChEMBL document CHEMBL1133751, “Design, synthesis, and biological evaluation of tricyclic nucleosides (dimensional probes) as analogues of certain antiviral polyhalogenated benzimidazole ribonucleosides” (J Med Chem, 2000)

Tests used:
[1] = Compound was tested for the inhibition of KB cell growth in quadruplicate wells; assay type: functional, cell-based; details: Homo sapiens
Method in brief: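 KB cells grown through two population doublings with compound in quadruplicate wells. Growth quantified by crystal violet staining and spectrophotometric reading of eluted dye. IC50 from linear regression of percent inhibition against log concentration.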

HFF [2] = test: Visual cytotoxicity against stationary human foreskin fibroblasts (HFF) cells at the time of HCMV plaque enumeration; assay type: functional, cell-based
Method in brief: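 Stationary HFF monolayers in the uninfected wells of the HCMV plaque assay inspected microscopically for cytotoxicity. Compounds in growth medium at 4–8 concentrations. IC50 from linear regression of percent inhibition against log concentration.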

Human alphaherpesvirus 1 = test: Antiviral activity against HSV-1 (herpes simplex virus), determined by ELISA in quadruplicate wells using BSC-1 cells; assay type: functional, organism-based; details: Human alphaherpesvirus 1, BSC-1
Method in brief: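 KOS strain HSV-1 at 100 PFU/well added with selected drug concentrations in quadruplicate to 96-well dishes seeded with 10 000 BSC-1 cells/well and incubated overnight. Virus detected by ELISA. IC50 from linear regression of percent inhibition vs log concentration. Average of 2–3 separate experiments.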

HFF [3] = test: Antiviral activity against towne strain HCMV was determined by plaque reduction assay in duplicate wells using HFF cells; assay type: functional, cell-based; details: Homo sapiens
Method in brief: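 HFF monolayers in 24-well dishes infected with about 100 PFU Towne HCMV (plaque-purified isolate P0) per cm2. Compounds in growth medium added to duplicate wells at 4–8 concentrations. Plaques scored. IC50 from linear regression of percent inhibition against log drug concentration.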

HFF [4] = test: Antiviral activity against towne strain HCMV was determined by yield reduction assay in duplicate wells using HFF cells; assay type: functional; details: Homo sapiens
Method in brief: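 HFF cells plated in 96-well dishes and incubated overnight. Inoculated with Towne HCMV at MOI 0.5–1 PFU/cell, then drug added, in duplicate wells. Progeny virus yield measured. IC90 from the linear portion of log–log regression of yield versus drug concentration.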

| SMILES | IC50 [1] | IC50 (HFF [2]) | IC50 (Human alphaherpesvirus 1) | IC50 (HFF [3]) | IC90 (HFF [4]) |
| --- | --- | --- | --- | --- | --- |
| OC[C@H]1OC(n2c(NC3CC3)nc3nc4cc(Cl)c(Cl)cc4cc32)[C@H](O)[C@@H]1O (stereo partly specified) | > 100 µM | > 100 µM | > 100 µM | > 100 µM |  |
| OC[C@H]1OC(n2c(SCc3ccccc3)nc3cc4cc(Cl)c(Cl)cc4cc32)[C@H](O)[C@@H]1O (stereo partly specified) | > 100 µM | > 100 µM | > 100 µM | > 100 µM |  |
| OC[C@H]1O[C@@H](n2c(Cl)nc3cc(Cl)c(Cl)cc32)[C@H](O)[C@@H]1O | 210 µM |  |  | 2.9 µM | 1.4 µM |
| OC[C@H]1OC(n2c(SCc3ccccc3)nc3cc4cc(Cl)c(Cl)cc4nc32)[C@H](O)[C@@H]1O (stereo partly specified) | > 100 µM | > 10 µM | > 100 µM | > 10 µM |  |
| OC[C@H]1OC(n2c(NC3CC3)nc3cc4cc(Cl)c(Cl)cc4cc32)[C@H](O)[C@@H]1O (stereo partly specified) | 55 µM | 32 µM | 80 µM | 32 µM |  |
| CC(C)Nc1nc2nc3cc(Cl)c(Cl)cc3cc2n1C1O[C@H](CO)[C@@H](O)[C@H]1O (stereo partly specified) | 90 µM | 100 µM | > 100 µM | 32 µM |  |
| OC[C@H]1O[C@@H](n2cnc3cc(Cl)c(Cl)cc32)[C@H](O)[C@@H]1O [DICHLORORIBOBENZIMIDAZOLE] | 36 µM |  | 30 µM | 42 µM | 19 µM |
| Nc1nc2c(ncn2COC(CO)CO)c(=O)[nH]1 [GANCICLOVIR] | > 100 µM | > 100 µM |  |  | 1.6 µM |
| OC[C@H]1OC(n2c(Cl)nc3cc4cc(Cl)c(Cl)cc4nc32)[C@H](O)[C@@H]1O (stereo partly specified) | 8 µM | 18 µM | 90 µM | 18 µM | 9.2 µM |
| OC[C@H]1OC(n2c(SCc3ccccc3)nc3nc4cc(Cl)c(Cl)cc4cc32)[C@H](O)[C@@H]1O (stereo partly specified) | 40 µM | 20 µM | > 100 µM | 4.2 µM |  |
| CC(C)Nc1nc2cc3cc(Cl)c(Cl)cc3nc2n1C1O[C@H](CO)[C@@H](O)[C@H]1O (stereo partly specified) | 90 µM | 32 µM | > 100 µM | 32 µM |  |
| OC[C@H]1OC(n2c(NC3CC3)nc3nc4cc(Cl)c(Cl)cc4nc32)[C@H](O)[C@@H]1O (stereo partly specified) | 90 µM | > 100 µM | > 100 µM | 32 µM |  |
| OC[C@H]1OC(n2cnc3nc4cc(Cl)c(Cl)cc4cc32)[C@H](O)[C@@H]1O (stereo partly specified) | 85 µM | > 100 µM | > 100 µM | > 100 µM | 85 µM |
| OC[C@H]1OC(n2cnc3cc4cc(Cl)c(Cl)cc4nc32)[C@H](O)[C@@H]1O (stereo partly specified) | > 100 µM | > 10 µM | > 100 µM | > 10 µM |  |
| CC(C)Nc1nc2cc3cc(Cl)c(Cl)cc3cc2n1C1O[C@H](CO)[C@@H](O)[C@H]1O (stereo partly specified) | 146 µM | 32 µM | 80 µM | 32 µM |  |
| CC(C)Nc1nc2nc3cc(Cl)c(Cl)cc3nc2n1C1O[C@H](CO)[C@@H](O)[C@H]1O (stereo partly specified) | 70 µM | 100 µM | 100 µM | 32 µM |  |
| OC[C@H]1OC(n2c(Cl)nc3cc4cc(Cl)c(Cl)cc4cc32)[C@H](O)[C@@H]1O (stereo partly specified) | 19 µM | 3.2 µM | 26 µM | 2 µM | 2.3 µM |
| OC[C@H]1OC(n2c(Cl)nc3nc4cc(Cl)c(Cl)cc4cc32)[C@H](O)[C@@H]1O (stereo partly specified) | 11 µM | 21 µM | 70 µM | 2 µM | 45 µM |
| OC[C@H]1OC(n2c(NC3CC3)nc3cc4cc(Cl)c(Cl)cc4nc32)[C@H](O)[C@@H]1O (stereo partly specified) | 100 µM | > 100 µM | > 100 µM | > 100 µM |  |
| OC[C@H]1OC(n2cnc3nc4cc(Cl)c(Cl)cc4nc32)[C@H](O)[C@@H]1O (stereo partly specified) | > 100 µM | 45 µM | > 100 µM | 32 µM |  |
| OC[C@H]1OC(n2cnc3cc4cc(Cl)c(Cl)cc4cc32)[C@H](O)[C@@H]1O (stereo partly specified) | > 100 µM | > 100 µM | > 100 µM | > 100 µM | 17 µM |
| OC[C@H]1OC(n2c(SCc3ccccc3)nc3nc4cc(Cl)c(Cl)cc4nc32)[C@H](O)[C@@H]1O (stereo partly specified) | 20 µM | 20 µM | 30 µM | 4.2 µM |  |
